Source: ChEMBL document CHEMBL1158703, “Psychopharmacological profile of the alkaloid psychollatine as a 5HT2A/C serotonin modulator” (2005)
The source made the active and inactive calls.

Experiments:
Mus musculus [1] = organism: Mus musculus; experiment: Anticonvulsant activity against CF1 mouse assessed as protection against PTZ-induced convulsions for 60 mins; type: functional, organism-based
Outline: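 Male adult CF1 mice (n = 10/group) dosed i.p.; 30 min later pentylenetetrazol 88 mg/kg s.c. Each mouse placed alone in an acrylic chamber and watched 60 min for clonic convulsions lasting over 3 s. Read-out is the fraction of mice convulsing, analysed by Fisher's exact test.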

Mus musculus [2] = experiment: Antidepressant activity in CF1 mouse assessed as decrease in duration of immobility at 3 mg/kg during final 4 mins of the 6 mins session by forced swimming test; type: functional
Outline: (§1)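 Male adult CF1 mice given i.p. doses in saline (pH 7.0), N = 10. Each mouse swam 6 min in a 30 cm-diameter cylinder holding 20 cm of water at 25 ± 1 °C. Immobility was timed over the last 4 min. Values are mean ± SEM, analysed by ANOVA against saline.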

Mus musculus [3] = experiment: Antidepressant activity in CF1 mouse assessed as decrease in duration of immobility at 7.5 mg/kg during final 4 mins of the 6 mins session by forced swimming test; type: functional; outline: as §1
Mus musculus [4] = experiment: Anxiolytic activity against CF1 mouse assessed as suppression of oxotremorine-treated tremors at 3 mg/kg; type: functional, organism-based; set-up: dose 3 mg/kg
Outline: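 Mice received treatment i.p. 30 min before oxotremorine 0.5 mg/kg in saline. Each mouse was then placed alone in a transparent cage immediately after injection and tremor was scored. Data given as median (interquartile range); Kruskal–Wallis then Mann–Whitney U against saline + oxotremorine.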

Mus musculus [5] = experiment: Anxiolytic activity against CF1 mouse assessed as suppression of oxotremorine-treated tremors at 7.5 mg/kg; type: functional, organism-based; set-up: dose 7.5 mg/kg
Outline: (§2)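 Male CF1 mice were given the test drug i.p. in saline 30 min before oxotremorine 0.5 mg/kg. Each mouse was then placed alone in an acrylic cage for observation of tremor. Values are median (interquartile range), analysed by Kruskal–Wallis then Mann–Whitney U against saline + oxotremorine.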

Mus musculus [6] = experiment: Anxiolytic activity against CF1 mouse assessed as suppression of oxotremorine-treated tremors at 10 mg/kg; type: functional, organism-based; set-up: dose 10 mg/kg; outline: as §2
Mus musculus [7] = experiment: Anxiolytic activity against CF1 mouse assessed as suppression of oxotremorine-treated tremors at 30 mg/kg; type: functional, organism-based; set-up: dose 30 mg/kg; outline: as §2
Mus musculus [8] = experiment: Anxiolytic activity against CF1 mouse assessed as suppression of oxotremorine-treated tremors at 100 mg/kg; type: functional, organism-based; set-up: dose 100 mg/kg; outline: as §2
Mus musculus [9] = experiment: Effect on short term memory of CF1 mouse assessed as reduction in latency during aquisition at 100 mg/kg by passive avoidance test; type: functional
Outline: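 Step-down inhibitory avoidance in male CF1 mice with i.p. dosing 30 min before training. Stepping down during training gave a 0.3 mA scrambled foot shock for 15 s. The latency to step down during training was recorded, with no exclusion criterion applied. N = 20 per group; values are median (interquartile range).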

Mus musculus [10] = experiment: […] of CF1 mouse assessed as reduction in step down latency at 0.85 mg/kg by passive avoidance test; type: functional
Mus musculus [11] = experiment: Effect on short term memory of CF1 mouse assessed as reduction in step down latency at 7.5 mg/kg by passive avoidance test; type: functional
Mus musculus [12] = experiment: […] of CF1 mouse assessed as reduction in step down latency at 30 mg/kg by passive avoidance test; type: functional
Mus musculus [13] = experiment: Effect on long term memory of CF1 mouse assessed as reduction in step down latency at 100 mg/kg by passive avoidance test; type: functional
Outline: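 Step-down inhibitory avoidance in male CF1 mice dosed i.p. immediately after training, during which a 0.3 mA foot shock for 15 s followed stepping down. Test step-down latency was recorded 24 h later without shock, with a 300 s cutoff. N = 20 per group; values are median (interquartile range).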

Mus musculus [14] = experiment: Anxiolytic activity against CF1 mouse assessed as reduction in number in crossings at 200 mg/kg after 30 mins by hole-board assay; type: functional, organism-based; set-up: dose 200 mg/kg
Outline: (§3)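 Hole-board set 15 cm high and divided into 16 squares, with photocells counting head-dips. Male CF1 mice were dosed i.p. and placed centrally 30 min later under dim light. Over 5 min, head-dips, rearings and squares crossed were counted. Values are mean ± SEM (N = 15), analysed by one-way ANOVA then SNK.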

Mus musculus [15] = experiment: Anxiolytic activity against CF1 mouse assessed as reduction in number in head dips at 200 mg/kg after 30 mins by hole-board assay; type: functional, organism-based; set-up: dose 200 mg/kg; outline: as §3
Mus musculus [16] = experiment: Anxiolytic activity against CF1 mouse assessed as increase in number of crossings at 7.5 mg/kg after 30 mins by hole-board assay; type: functional, organism-based; set-up: dose 7.5 mg/kg; outline: as §3
Mus musculus [17] = experiment: Anxiolytic activity against CF1 mouse assessed as increase in number of rearings at 15 mg/kg after 30 mins by hole-board assay; type: functional, organism-based; set-up: dose 15 mg/kg; outline: as §3
Mus musculus [18] = experiment: Antidepressant activity in CF1 mouse assessed as decrease in duration of immobility at 30 mg/kg during final 4 mins of the 6 mins session by forced swimming test; type: functional, organism-based; set-up: dose 30 mg/kg; outline: as §1
Mus musculus [19] = experiment: Anxiolytic activity against CF1 mouse assessed as increase in number of crossings at 7.5 mg/kg after 30 mins in presence of ritanserin by hole-board assay; type: functional, organism-based; set-up: dose 7.5 mg/kg
Outline: (§4)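 Male CF1 mice received ritanserin 2 mg/kg i.p. in 10% DMSO 30 min before the test drug at 7.5 mg/kg i.p. The 5 min hole-board session began 30 min later, counting head-dips, crossings and rearings. Values are mean ± SEM (N = 8-14), analysed by ANOVA/SNK.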

Mus musculus [20] = experiment: Anxiolytic activity against CF1 mouse assessed as increase in number of rearings at 7.5 mg/kg after 30 mins in presence of ritanserin by hole-board assay; type: functional, organism-based; set-up: dose 7.5 mg/kg; outline: as §4
Mus musculus [21] = experiment: Anxiolytic activity against CF1 mouse assessed as increase in time spent in light compartment at 7.5 mg/kg for 5 mins; type: functional, organism-based; set-up: dose 7.5 mg/kg
Outline: (§5)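 Light/dark box with a black, room-lit small compartment and a white large compartment lit at 400 lx. Male CF1 mice were acclimated at least 1 h under dim red light and dosed i.p. 30 min before testing. Recorded were latency to first entry and time spent in the light area. Values are mean ± SEM (N = 19-22), analysed by one-way ANOVA then SNK.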

Mus musculus [22] = experiment: Anxiolytic activity against CF1 mouse assessed as increase in latency to enter in the dark compartment 7.5 mg/kg for 5 mins; type: functional, organism-based; set-up: dose 7.5 mg/kg; outline: as §5
Mus musculus [23] = experiment: Anxiolytic activity against CF1 mouse assessed as increase in time spent in light compartment at 7.5 mg/kg in presence of ritanserin for 5 mins; type: functional, organism-based; set-up: dose 7.5 mg/kg
Outline: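 Male CF1 mice received ritanserin 2 mg/kg i.p. (in 10% DMSO) 30 min before the test drug at 7.5 mg/kg i.p. The light/dark test followed 30 min later, scoring latency to first entry and time in the light compartment. Values are mean ± SEM (N = 8-10), analysed by one-way ANOVA/SNK.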

Mus musculus [24] = experiment: Effect on locomotory activity in CF1 mouse assessed as change in spontaneous activity at 3 to 30 mg/kg; type: functional, organism-based
Outline: (§6)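 Mice were habituated singly for 10 min in photocell activity cages and then dosed i.p. Diazepam was given in 10% propylene glycol. After 30 min, crossings were recorded for 15 min. n = 10–16, ANOVA then SNK.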

Mus musculus [25] = experiment: Effect on locomotory activity in CF1 mouse assessed as change in spontaneous activity at 0.75 and 0.85 mg/kg; type: functional, organism-based; set-up: dose 0.85 mg/kg; outline: as §6
Mus musculus [26] = experiment: Effect on locomotory activity in CF1 mouse assessed as reduction in spontaneous activity at 100 mg/kg; type: functional, organism-based; set-up: dose 100 mg/kg
Outline: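 Male CF1 mice were habituated 10 min in photocell activity cages, then dosed i.p. (n = 10-16). Thirty minutes later crossings were recorded over 15 min. Values are mean ± SEM, analysed by one-way ANOVA then SNK.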

In the case of `COC(=O)C1=CO[C@@H](O[C@H]2O[C@H](CO)[C@@H](O)[C@H](O)[C@H]2O)[C@@H]2C([C@@H]3NCCc4c3[nH]c3ccccc43)=CC[C@H]12` [PSYCHOLLATINE], the Activity (Mus musculus [1]) is reported as “inactive”, the Activity (Mus musculus [2]) is reported as 48.88 s and the Activity (Mus musculus [3]) is reported as 56.41 s. For the same molecule, the Activity (Mus musculus [4]) was “Active”, the Activity (Mus musculus [5]) was “Active” and the Activity (Mus musculus [6]) was “Active”. For the same molecule, the Activity (Mus musculus [7]) was “Active”, the Activity (Mus musculus [8]) was “Active” and the Activity (Mus musculus [9]) was 6.8 s. It also gave an Activity (Mus musculus [10]) of 8.3 s, an Activity (Mus musculus [11]) of 9.6 s and an Activity (Mus musculus [12]) of 12.8 s. The Activity (Mus musculus [13]) was 9.5 s, the Activity (Mus musculus [14]) was “Active” and the Activity (Mus musculus [15]) was “Active”. The Activity (Mus musculus [16]) was “Active”, the Activity (Mus musculus [17]) was “Active” and the Activity (Mus musculus [18]) was “inactive”. The Activity (Mus musculus [19]) was “inactive”, the Activity (Mus musculus [20]) was “inactive” and the Activity (Mus musculus [21]) was “Active”. The Activity (Mus musculus [22]) was “Active”, the Activity (Mus musculus [23]) was “inactive” and the Activity (Mus musculus [24]) was “inactive”. The Activity (Mus musculus [25]) was “inactive” and the Activity (Mus musculus [26]) was “Active”.
